Bioassay records deposited in PubChem by several laboratories.
AI-2 QS modul: modulators of Vibrio harveyi AI-2 quorum sensing system; Vibrio harveyi JMH597 AI-2 luminescence/OD600 ratio, 9 h; stronger effect = lower value; strain lacks LuxN and CqsS sensors; 0 = neutral-control median; activity change, % at 7.5 µM; 300,000 tested, 0.4% active; AID 2094; in the data active = activity change below about -75%, passing the limit was not always enough; inconclusive = no clear call, values can overlap the other calls;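 note: luminescence divided by OD600 gain over 9 h not by final OD600 alone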
PolyA inh: blocks polyadenylation in yeast reporter cells. S. cerevisiae SKY197-pL101 polyadenylation reporter, beta-gal luminescence; efflux-impaired pdr1/pdr3 knockout yeast; score 100 = 6 SD above DMSO. activity score, % at 12 µM. 300,000 tested, 0.02% active;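 active = lowest replicate activity score at least 50, where 100 means six control SD above control mean; inconclusive = lowest score under 50 but half or more replicates reach 50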;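 note: yeast exposed to compound for 9 h at 30 °C; higher score means more reporter readthrough which indicates perturbed polyadenylation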
T cruzi repl: T. cruzi replication inhibition. 300,000 tested, 1.4% active. T. cruzi beta-gal in NIH3T3, luminescence, 90 h. inhibition, % (no concentration beside the values);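 active = mean inhibition across valid replicates above about 55%, limit read from the data; inconclusive = mean below that limit but half or more replicates reach it; inactive = mean below it, under half of replicates reach it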;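 note: signal also drops with host cell toxicity which is not excluded here; 0% = plate median of DMSO wells and 100% = zero luminescence signal; higher percent means less beta-gal luminescence so fewer parasites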
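System: NIH/3T3 fibroblasts plus reporter T. cruzi. Medium: DMEM plus 2% FBS. Probe or stimulus: 5000 reporter trypomastigotes per well. Compound: single 50 nL compound addition per well in DMSO. Incubation: co-culture of at least 90 h after 3 h attachment. Detection: GalScreen β-gal luminescence, detergent lysis, 60 min. Evaluation: parasite load inhibition, %.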
Efflux pump mplx: antifungal efflux pump inhibition, Nile Red retention; inhibition, % at 10 µM; 330,000 tested, 0.44% active; S. cerevisiae Candida pump triplex; AID 485275;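 active = plate passing quality check with inhibition over a set limit, or well fluorescence over plate mean plus 4 SD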;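 note: Nile Red retained in pooled yeast measured as flow cytometry median fluorescence; 0% = buffer negative control and 100% = Enniatin B positive control; higher means more Nile Red kept so more efflux inhibition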
HDAC3 inh: blocks human histone deacetylase 3 | O15379 | recombinant HDAC3, fluorogenic peptide/trypsin coupled, fluorescence | inhibition, % at 8.3 µM | 320,000 tested, 0.15% active | AID 2718; in the data active = inhibition above about 26%, passing the limit was not always enough; inconclusive = no clear call, values can overlap the other calls
Target sequence (O15379 whole entry, looked up): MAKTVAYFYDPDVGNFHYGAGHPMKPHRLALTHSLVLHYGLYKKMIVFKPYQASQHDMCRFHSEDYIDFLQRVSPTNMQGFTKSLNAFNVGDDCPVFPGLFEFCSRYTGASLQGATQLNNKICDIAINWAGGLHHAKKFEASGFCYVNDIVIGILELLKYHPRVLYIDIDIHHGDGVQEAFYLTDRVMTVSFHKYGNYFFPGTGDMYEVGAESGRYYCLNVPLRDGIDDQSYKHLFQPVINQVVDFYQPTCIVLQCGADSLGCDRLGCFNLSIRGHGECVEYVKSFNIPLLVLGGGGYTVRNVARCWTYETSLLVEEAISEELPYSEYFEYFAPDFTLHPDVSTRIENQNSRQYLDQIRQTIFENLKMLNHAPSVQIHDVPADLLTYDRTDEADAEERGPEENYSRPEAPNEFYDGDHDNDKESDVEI
* = called active by the depositor; ? = inconclusive; . = no result shown. Rows were chosen to be rich in hits. Some 2.2% of all compounds tested hit in one or more screens of this group.

SMILES	AI-2 QS modul	PolyA inh	T cruzi repl	Efflux pump mplx	HDAC3 inh
Cc1cc(C)c2nc(N3CCCC(C(=O)NCCCN4CCOCC4)C3)sc2c1 (configuration not stated)	8	43	5	0	-9
CCCc1cc(=O)[nH]c(SCC(=O)Nc2sc3c(c2C(N)=O)CCCC3)n1	.	.	.	0	-4
CC(C)c1ccccc1OCC(O)CN1CCN(S(=O)(=O)c2ccc([N+](=O)[O-])cc2)CC1 (configuration not stated)	4	12	55*	0	-1
O=[N+]([O-])c1cc(CN2CCN(c3cccc(C(F)(F)F)c3)CC2)c2cccnc2c1O	-97*	-19	76*	0	6
CCOC(=O)c1sc2nccc(OC)c2c1N=CN(C)C	9	16	5	0	-3
CC(C)CN(C(=O)CSc1nnnn1-c1ccccc1)c1c(N)n(CC(C)C)c(=O)[nH]c1=O	41	6	3	0	-1
Nc1ccccc1Nc1cc(-c2ccccc2)nn1-c1ccccc1	38	-19	55*	-1	-3
CCc1noc(C)c1C(=O)Nc1cccc2ncccc12	26	15	-26	0	10
Cn1cnc(S(=O)(=O)Nc2ccc(Cl)c(C(F)(F)F)c2)c1	-1	0	-14	0	-10
O=C(Oc1c(Cl)cc(Cl)c2cccnc12)c1cccs1	8	-39	75*	0	8
O=C(O)c1cc([N+](=O)[O-])cc([N+](=O)[O-])c1N1CCN(c2cccc(C(F)(F)F)c2)CC1	-3	2	-1	0	1
COC(=O)C1=C(C)OC(N)=C(C#N)C1c1c(C)nn(-c2ccccc2)c1Cl (configuration not stated)	13	1	2	0	-3
Cc1ccc(-n2nc3c(N4CCC(C(=O)NCCc5ccccc5C)CC4)nnc(C)c3c2C)cc1	-6	37	55*	0	-2
N#CC1(NC(=O)CSc2nnc(C3CC3)n2C2CC2)CCCCC1	.	.	.	0	1
O=S1(=O)C=C(Sc2nc3ccccc3s2)c2ccccc21	-42	-20	69*	0	-2
CCN(CC)CCN(C(=O)CN1C(=O)c2ccccc2C1=O)c1nc2cc3c(cc2s1)OCO3	23	5	57*	-3	17
O=C(CSc1nc(=O)n2ccccc2n1)N1N=C(c2cccs2)CC1c1ccc(F)cc1 (configuration not stated)	7	8	58*	0	2
CCS(=O)(=O)C1=NN2C(=N)/C(=C\c3ccc(OC(=O)c4ccco4)c(Br)c3)C(=O)N=C2S1	18	16	-9	0	39*
C(=N\Nc1nc(N2CCCC2)nc(N2CCCC2)n1)/c1cccnc1	11	19	-7	0	0
O=C(Nc1cccc(NC(=O)c2ccccc2Cl)c1)c1ccc([N+](=O)[O-])o1	-191*	-20	29	0	-3
CC(C)(C)c1cc(-c2nc(N)nc(N)n2)c(O)c(C(C)(C)C)c1	.	.	.	0	29*
Cc1ccc(CNC(=O)CSc2ccc(-c3cccs3)nn2)cc1	24	-16	11	0	.
Cc1ccc([N+](=O)[O-])cc1S(=O)(=O)Nc1ccc(O)c(Sc2ncn[nH]2)c1	28	4	2	0	3
CCOC(=O)C1CCN(C(=O)c2ccc3nc(-c4ccc(OC)cc4)c(-c4ccc(OC)cc4)nc3c2)CC1	11	-13	23	0	-20
Cc1nc(NC(=O)C23CC4CC(CC(C4)C2)C3)sc1Cc1ccc2c(c1)OCO2	-15	21	65*	0	-6
SMILES	AI-2 QS modul	PolyA inh	T cruzi repl	Efflux pump mplx	HDAC3 inh
CCOC(=O)C1CCN(S(=O)(=O)c2ccc3c4c(cccc24)C(=O)N3CC)CC1	.	.	.	0	-13
CCN(CC)S(=O)(=O)c1ccc(NC(=O)Nc2cccc(C(F)(F)F)c2)cc1	-8	8	76*	0	?
COC(=O)c1ccccc1S(=O)(=O)NNC(=O)Nc1ccccc1	-10	-1	-8	0	-1
O=C1NCCOC(=O)[C@@H](Cc2ccc(F)cc2)C/C=C\C[C@@H]1CC(=O)N(CCO)Cc1ccccc1	.	.	.	0	8
COC(=O)CC(NC(=S)NC(=O)c1ccccc1)c1ccc(Br)cc1 (configuration not stated)	-1	-5	18	0	16
CC(=O)/C=C1\N(C)c2ccc(C)cc2C1(C)C	27	-24	66*	0	5
CCOc1ccc(Nc2nc(N3CCCC3)nc(N3CCN(c4ccc(OC)cc4)CC3)n2)cc1	25	14	61*	0	3
CC(=O)C1=C(c2ccc(Br)cc2)C(=O)c2ccccc2C1=O	-22	-75	55*	0	3
Cc1c(C(=O)N(C)Cc2cccc(F)c2)oc2c(Cl)cccc12	3	-4	4	0	-2
COc1cc(C(=O)NCC(c2cccnc2)N2CCN(c3ccc(F)cc3)CC2)cc(OC)c1OC (configuration not stated)	18	.	71*	0	?
CC(C)(C)NC(=O)CSc1ncnc2c1cnn2-c1ccccc1	4	16	2	0	4
CCOc1ccc(NC(=O)CNC(=O)c2cccs2)cc1	36	12	16	0	1
COC(=O)Nc1nc(-c2cc(Cl)ccc2Cl)cs1	1	-1	80*	0	5
CCOc1ccc(CN2CCN(Cc3nc4c(s3)CCCC4)CC2CCO)cc1 (configuration not stated)	22	10	57*	0	-2
C[C@H](CO)N1C[C@H](C)[C@@H](CN(C)S(C)(=O)=O)Oc2ccc(NC(=O)c3ccncc3)cc2C1=O	.	.	.	0	-3
O=C1NCCCCC1NS(=O)(=O)c1cccc(C(F)(F)F)c1 (configuration not stated)	23	7	4	0	0
CC(=O)Nc1ccc(S(=O)(=O)N2CCN(c3cnn(C)c(=O)c3Cl)CC2)cc1	-4	11	5	0	5
C=CCNC(=O)O/N=C/c1csc([N+](=O)[O-])c1	?	-5	57*	0	4
CC(C)(C)c1ccccc1OCCCCCn1ccnc1	31	-19	61*	0	7
CC(C)(C)SCCNC(=O)/C=C/c1ccc(F)cc1	-44	21	3	0	3
N#CC1=C(N)NC(SCc2ccc(Br)cc2)=C(C#N)C12CCCCC2	9	0	66*	0	?
COc1ccc2cc3cc(C(=O)NCCN4CCc5ccccc5C4)oc3nc2c1	.	23	48	0	-61
CCC1(c2ccc(F)cc2)NC(=O)N(CC(=O)NCc2ccc(F)cc2)C1=O (configuration not stated)	-39	7	0	0	1
Cc1cc(OCC(=O)Nc2nnc(C3CC3)s2)ccc1C(C)C	.	.	.	0	.
